# Assay outcomes as filed in PubChem BioAssay.
# Compounds with a hit are over-represented: about 2.1% of the library has one in this group of screens.
# Insulin prom inh: TRM-6 insulin promoter activity inhibition; TRM-6 cells (human fetal islet line), insulin promoter-eGFP reporter, imaging; reporter expression induced with tamoxifen; inhibition, % at 2 µM; hit rate 0.9% among 130,000;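 active = inhibition above the mean plus 3 SD, with well images judged a real hit on visual review, cut at about 60% in these data, passing the limit was not always enough; inconclusive = inhibition over the cutoff but images rejected on review; inactive = inhibition not above the cutoff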
# Insulin prom up: MIN6 insulin promoter up-regulation; hit rate 0.3% among 190,000; MIN6 insulin promoter-GFP reporter, high-content imaging; hits give high values; z-score at 5 µM; AID 1625;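 active = z-score above 3 at 5 µM with at least 500 cells counted in the well; inconclusive = wells under 500 cells, flagged as cytotoxic or low count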
# Dynein cargo inh: dynein cargo transport inhibition. 3617.4 mouse cells, GR-EGFP nuclear translocation imaging; test concentration mostly 20 µM; stimulated with dexamethasone, 1 µM; hits give low values. AID 1381. z-score, hits read low. hit rate 0.47% among 220,000;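 active = plate z-score of nuclear minus cytoplasmic receptor signal below a set negative limit, without overly bright fluorescence or cell loss, cut at about -3.5 in these data, passing the limit was not always enough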;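 also: z-score of nuclear minus cytoplasmic ring GR-EGFP intensity difference per well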
#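 Buffer or medium – tet-free medium with charcoal-stripped serum · Signal – automated 10x imaging of fixed Hoechst-stained cells · Also added – dexamethasone agonist, 1.0 µM final, for 30 min · Incubation – induction 48 h, compound 1 h, agonist 30 min · Read-out – GR-EGFP nuclear translocation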
# PERK inh: inhibitors of human PERK kinase. Q9NZJ5. CHO PERK-DD fusion, SEAP luminescence translation reporter. inhibition, % at 5.6 µM. hit rate 0.17% among 220,000. AID 1416;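 active = inhibition above the mean inhibition of all tested compounds plus 3 SD, set separately per screening campaign, cut at about 2.9% in these data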;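 also: PERK kinase domain activated by AP20187 dimerizer at 100 nM; 0% = DMSO with dimerizer and 100% = rapamycin at 8.4 µM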
# Target sequence (Q9NZJ5 whole entry, looked up, the tested form may be a part): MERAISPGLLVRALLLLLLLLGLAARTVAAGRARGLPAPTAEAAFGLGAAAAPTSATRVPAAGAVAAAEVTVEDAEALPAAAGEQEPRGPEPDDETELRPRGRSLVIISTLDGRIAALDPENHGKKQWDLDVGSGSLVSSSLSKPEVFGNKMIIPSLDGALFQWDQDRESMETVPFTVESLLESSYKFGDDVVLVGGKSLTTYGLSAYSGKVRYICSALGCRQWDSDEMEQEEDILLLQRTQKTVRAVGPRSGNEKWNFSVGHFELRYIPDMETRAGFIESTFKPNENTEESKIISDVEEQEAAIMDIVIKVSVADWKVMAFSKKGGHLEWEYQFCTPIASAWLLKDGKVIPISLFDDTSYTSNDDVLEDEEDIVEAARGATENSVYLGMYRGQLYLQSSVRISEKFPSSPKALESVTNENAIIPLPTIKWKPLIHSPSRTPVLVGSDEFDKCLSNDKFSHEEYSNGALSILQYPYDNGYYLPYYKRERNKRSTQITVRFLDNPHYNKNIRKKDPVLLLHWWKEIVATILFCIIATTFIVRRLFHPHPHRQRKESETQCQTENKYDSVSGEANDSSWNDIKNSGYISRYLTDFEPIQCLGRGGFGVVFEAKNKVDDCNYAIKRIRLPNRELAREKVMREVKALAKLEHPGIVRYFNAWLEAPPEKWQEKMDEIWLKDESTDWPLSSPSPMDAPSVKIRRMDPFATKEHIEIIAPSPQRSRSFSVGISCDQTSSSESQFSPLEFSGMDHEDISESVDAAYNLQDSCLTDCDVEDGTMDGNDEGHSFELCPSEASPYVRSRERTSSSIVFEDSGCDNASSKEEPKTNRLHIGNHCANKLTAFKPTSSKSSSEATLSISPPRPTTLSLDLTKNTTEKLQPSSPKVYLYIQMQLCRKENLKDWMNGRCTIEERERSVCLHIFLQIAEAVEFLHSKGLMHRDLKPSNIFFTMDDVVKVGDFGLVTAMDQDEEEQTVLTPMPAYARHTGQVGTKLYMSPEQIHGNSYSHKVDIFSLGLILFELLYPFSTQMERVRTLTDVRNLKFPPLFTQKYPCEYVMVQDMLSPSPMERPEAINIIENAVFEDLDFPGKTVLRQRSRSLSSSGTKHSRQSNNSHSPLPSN
# Autophagy mod: alters autophagy in cells. MEF GFP-LC3 puncta imaging; test concentration mostly 10 µM. calls only at 10 µM (by protocol). hit rate 0.98% among 190,000. AID 463193;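 active = percentage of spot-positive cells more than 3 SD above its plate mean, without a fluorescence outlier flag or 80% toxicity; inconclusive = no clear call, values can overlap the other calls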;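 also: spot-positive cell cutoff set from DMSO-treated cells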
# An asterisk follows results filed as active; i = inactive; ? = inconclusive; . = no result shown; + = active, no number.
SMILES,Insulin prom inh,Insulin prom up,Dynein cargo inh,PERK inh,Autophagy mod
COc1cc2c(OC(C)=O)c3c(c(-c4ccc5c(c4)OCO5)c2cc1OC)C(=O)OC3,.,-1.65,-0.899,1.1,+
COc1ccc(CN(C)C2c3ccccc3-c3ccccc32)cc1,20.6,0.12,0.59,-0.3,i
O=S(=O)(Nc1ccc(S(=O)(=O)N2CCCCCC2)cc1)c1cccs1,85.7*,.,0.73,0.5,i
CCOC(=O)CCCNC(=O)CSc1nc2ccc(OCC)cc2[nH]1,.,0.23,-1.25,0.1,i
COc1ccc(CCNc2cc(N3CCN(C(=O)c4ccccc4F)CC3)ccc2[N+](=O)[O-])cc1OC,50.0,?,-0.494,0.0,+
Cc1cc(-c2cc(N)n(-c3ccccc3)n2)c(C)n1C1CCCC1,.,-1.39,3.27,-0.8,+
COc1ccc(N2C(=O)CC(Sc3nnc(-c4ccccc4)o3)C2=O)cc1 (stereo not given),11.1,.,-4.12*,0.6,i
O=[N+]([O-])c1cc(S(=O)(=O)NCCN2CCOCC2)ccc1Sc1nnnn1-c1ccccc1,30.8,0.41,-3.38,0.0,i
CN(C)C(=O)C1C2NC(=S)N(c3ccc(Cl)cc3)C1(C)Oc1ccc(Cl)cc12 (stereo not given),-6.7,-0.5,-0.304,1.1,i
CC(=O)c1c(C)[nH]c(C(=O)Nc2ccc(C)c(C)c2)c1C,.,-0.65,-0.493,-1.1,i
O=C(Nc1ccc(Cl)c(C(F)(F)F)c1)NC1CC2CCCC(C1)N2C1CC1 (stereo not given),30.0,.,0.759,-0.7,+
CCn1cc(C(=O)N2CCc3ccccc3C2)c(=O)c2cc(S(=O)(=O)N3CCCCC3)ccc21,33.3,0.21,1.31,-0.5,+
CSc1nc(Sc2ccccc2)c2ccccc2n1,-3.3,0.13,0.194,0.5,i
CCCCCn1nc(C)c(/C=N\NC(=O)c2cc(C)oc2C)c1C,84.6*,-0.16,-0.432,-0.7,i
Cc1ccc(/C=C(\C#N)C(=O)Nc2ccccn2)o1,.,-0.1,-0.475,0.4,i
CC[C@@H](C)C(N)c1cn([C@@H](CCC(=O)O)C(=O)N2CCNCC2)nn1 (stereo not given in full),.,1.24,2.47,1.0,i
N=c1n(CCOc2ccccc2)c2ccccc2n1CCN1CCOCC1,3.2,-0.46,2.58,-0.2,+
COCCn1c(SCC(=O)c2ccc(F)cc2)nnc1C(C)C,.,0.23,0.747,-0.1,+
CNCCCOc1cc(C)cc(C)c1C,.,1.31,-0.193,-1.0,i
O=C(N/C(=C\c1cccs1)C(=O)N1CCOCC1)c1cccs1,77.8*,0.42,-0.524,0.3,i
O=c1[nH]cc([N+](=O)[O-])cc1Br,28.9,0.38,0.324,-0.5,+
CC(C)c1nc2sc3c(NCc4ccccc4)ncnc3c2c2c1COC(C)(C)C2,-25.7,-0.62,0.155,0.4,+
CCc1nc(Nc2ccncc2)c2oc3ccccc3c2n1,2.9,-1.92,-0.605,-0.3,i
Nc1ccc2c(c1)CC(=O)c1ccccc1S2,76.9*,?,-1.19,1.2,i
COc1ccc([N+](=O)[O-])cc1NC(=O)COC(C)=O,?,1.66,-0.291,1.9,i
SMILES,Insulin prom inh,Insulin prom up,Dynein cargo inh,PERK inh,Autophagy mod
Cc1cc(C)c(S(C)(=O)=O)c(Oc2cccc(C(F)(F)F)c2)n1,.,-0.46,-0.472,0.5,i
CCSCCc1nnc(NC(=O)Nc2cccc(C(F)(F)F)c2)s1,.,-2.01,-0.873,0.6,i
O=C(Nc1ccc(O)cc1)c1cccc(Oc2ccc([N+](=O)[O-])cc2)c1,-33.3,1.11,-0.11,0.8,i
COc1cc(C(=O)NC2=C(C#N)CCC2)cc(OC)c1OC,.,-0.23,-0.694,0.2,i
COc1ccc(O)c(/C=N/c2sc(C)c(C)c2C#N)c1,58.3,0.17,-0.299,1.3,i
CCCCNc1cc(C)nc(NCc2ccccc2)n1,.,?,-0.558,-2.0,+
COc1cc(NC(=O)c2ccccc2F)c(OC)cc1NC(=O)CN1CCOCC1,.,-0.28,-0.285,0.6,i
CCC1(CC)NC(=O)NC1=O,90.9*,-0.4,-0.168,-0.1,i
Cc1cc(C)c(OCC(=O)Nc2cccc(NC(=O)c3ccco3)c2)c(Br)c1,-13.0,-0.8,0.0997,-0.9,i
Cc1ccc(S(=O)(=O)c2c(C)nn(C(C)(C)C)c2OC(=O)C2CCCC2)cc1,81.8*,-0.07,-0.561,-0.3,i
Cc1ccc(C2=C(c3ccc([N+](=O)[O-])cc3)C(=O)OC2)cc1C,.,0.22,-1.45,-0.2,+
Cc1ccc(C(=O)NC(=S)Nc2nc(-c3cccc([N+](=O)[O-])c3)cs2)c(Cl)c1,85.7*,-1.19,1.78,1.3,i
COC(=O)[C@@H](NC(=O)Nc1ccc(OC)cc1)C(C)C,3.9,0.42,-0.000968,0.7,i
Cc1cscc1NC(=O)/C=C/C(=O)O,.,0.31,1.3,3.5*,.
CCSc1ccccc1C(=O)n1nnc2ccccc21,-44.7,0.81,-4*,0.4,i
COc1cc(C(=O)N/N=C/c2sccc2C)cc(OC)c1OC,-233.3,-0.87,-0.29,-0.2,+
Cc1ccc2cc(C)c3nnc(SCC(=O)Nc4nc5c(s4)CCCC5)n3c2c1,15.0,-0.47,-0.268,1.3,i
CC1=NN(S(=O)(=O)c2ccc(Cl)cc2Cl)C(=O)c2ccccc2O1,.,-0.89,-0.425,1.8,.
CCOc1ccc2nc(NCCNC(=O)Nc3ccccc3)c(C#N)cc2c1,.,-0.83,-0.774,-0.5,i
Fc1ccc(CNC(=S)NC2CCCCCC2)cc1,26.3,-0.08,-0.229,0.7,i
CC(=O)Nc1nc(-c2ccc(Br)s2)cs1,-12.1,5.02*,1.97,0.7,i
Cc1cc(C)c2c(c1)N[C@H](c1cccs1)[C@@H]1CCO[C@H]21,.,-0.9,-0.731,1.3,.
O=C(Nc1cccc(C(F)(F)F)c1)/C(=C/c1ccco1)NC(=O)c1cccs1,.,-0.25,0.405,0.6,i
O=C1Cc2ccccc2Sc2ccc(O)cc21,.,0.38,-0.845,0.6,i
O=Cc1c(N2CCN(c3ccccc3)CC2)nc2ccccn2c1=O,.,-0.13,-0.268,0.1,+
Cn1cc(Br)c(C(=O)Nc2ncc(Br)s2)n1,29.4,0.33,-0.791,0.3,+
N#C/C(=C\c1cn(-c2ccccc2)nc1-c1cc2ccccc2o1)c1nc2ccccc2[nH]1,-30.0,1.68,-0.723,0.7,+
C#CCSc1nc2ccccc2n1C(=O)c1ccc(S(=O)(=O)N2CCCCC2)cc1,76.0*,-0.14,0.259,1.0,i
Cc1ccccc1NC(=S)NCCO,.,1.01,0.741,0.1,+
